From PubChem
MT1-MMP act inh = blocks activation of human MT1-MMP | P50281 | HT1080 RFP-PRO-GFP cells, GFP/RFP ratio fluorescence, overnight; percent of plate control window, DMSO zero | GFP/RFP ratio change, % at 20 µM | actives 0.061% (n = 360,000);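 active = GFP/RFP ratio change of at least 30% with cell ATP level not reduced by more than half and red fluorescence within 50% of control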
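Assay system: RFP-PRO-GFP reporter HT1080 cells; read-out basis: GFP/RFP fluorescence ratio; benchmarks: DMSO wells and RFP-L50D-GFP cells; doses: 20 µM single dose, 1% DMSO; schedule: overnight cell settling, then overnight compound exposure, 37 °C, 5% CO2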
DAGLB inhibitor = diacylglycerol lipase beta (human) inhibition; Q8NCG7; HEK293T DAGLB membrane lysate, EnzChek fluorogenic substrate; inhibition, % at 5.17 µM; actives 0.059% (n = 340,000); AID 504411; in the data active = inhibition above about 34%
FAS-TE inh = blocks the thioesterase domain of human fatty acid synthase | AID 602261 | actives 0.67% (n = 360,000) | inhibition, % at 15 µM | recombinant FAS-TE, OMFH fluorogenic substrate, fluorescence endpoint;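 active = compounds whose normalised, plate-corrected inhibition of enzyme fluorescence in the single-dose primary screen is 50% or more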
hiPSC survival = increases survival of single human iPS cells. hiPSC single-cell survival, ATPlite luminescence; 100% = ROCK inhibitor wells, 0% = DMSO. survival enhancement, % at 20 µM. actives 0.044% (n = 360,000); in the data active = survival enhancement above about 18%;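 note: cells exposed to compounds for 16 hours before the ATP read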
SKN-1 inh = blocks SKN-1 activity in C. elegans | C. elegans VP596 Pgst-4::GFP/RFP ratio, acrylamide-induced, 24 h | inhibition, % at 21.8 µM | actives 0.49% (n = 360,000);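 active = interference check ratio from 0.5 to 1.5 plus GFP to RFP signal ratio inhibition reaching or exceeding a fixed threshold, cut at about 30% in these data, passing the limit was not always enough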
FAS-TE inh conf = FAS thioesterase (human) inhibition, confirmation; actives 45% (n = 2,300); inhibition, % at 15 µM; shares compounds with FAS-TE inh; recombinant FAS-TE, OMFH fluorogenic substrate, fluorescence; AID 624325;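 active = compounds inhibiting the enzyme by at least 50% at 15 µM in any one of the replicates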
Of the large screens only hits and unclear results are named; the others gave an inactive call (follow-up assays come after a bar, where shown). Compounds with a hit are over-represented: about 1.3% of the library has one in this group of screens.

O=C(Nc1nc(-c2ccccc2)cs1)c1ccc2c(=O)n3c(nc2c1)CCCCC3	FAS-TE inh 62.2 | FAS-TE inh conf inactive
CCN1C(=O)[C@H]2[C@@H](c3ccc(C)cc3)N3C(=O)N(c4ccc(C)cc4)C(=O)[C@@]3(Cc3ccc(Cl)cc3)[C@H]2C1=O	FAS-TE inh 59.5 | FAS-TE inh conf inactive
COc1ccc(C(=O)N/C(=C\c2cn(S(=O)(=O)N(C)C)c3ccccc23)C(=O)N2CCOCC2)cc1	FAS-TE inh 82.2 | FAS-TE inh conf 70.8
O=C(NCCC(=O)N(CCc1ccccc1)Cc1ccccc1)c1ccc([N+](=O)[O-])cc1	FAS-TE inh 61 | FAS-TE inh conf 42
O=C(Nc1ccc(OC(F)(F)F)cc1)Nc1cccc([N+](=O)[O-])c1	FAS-TE inh 73 | FAS-TE inh conf 49
O=C(c1ccc([N+](=O)[O-])o1)N1CCN(Cc2ccccc2)CC1	none
O=C(N/N=C/c1cc([N+](=O)[O-])cc([N+](=O)[O-])c1O)C(O)(c1ccccc1)c1ccccc1	FAS-TE inh 52 | FAS-TE inh conf 61
CC(NC(=O)c1ccc([N+](=O)[O-])cc1[N+](=O)[O-])c1ccc(-c2ccccc2)cc1 (centres undefined)	FAS-TE inh 55 | FAS-TE inh conf inactive
COc1ccc2cc3cc(C(=O)N4CCCCC4C)oc3nc2c1 (centres undefined)	FAS-TE inh 75 | FAS-TE inh conf 62
CCOC(=O)C1(C)CCN1C(=O)c1csnn1 (centres undefined)	none (no result: DAGLB inhibitor)
CCCS(=O)(=O)NC(=O)C1(C)CCN(C(=O)c2ccc(C(F)(F)F)nc2C)C1 (centres undefined)	none (no result: DAGLB inhibitor)
C[C@@]12C(=O)N(c3cccc(F)c3)C(=O)N1[C@H](c1ccc(Cl)cc1)[C@@H]1C(=O)N(C3CCCCC3)C(=O)[C@@H]12	none
COc1ccc2c(c1)[C@H]1[C@H](CO2)[C@H](c2ccccc2)[C@]2(C)C(=O)Nc3ccc(Cl)cc3C(=O)N12	FAS-TE inh 86.0 | FAS-TE inh conf inactive
O=C(CSc1nc2nc(-c3cccs3)cc(C(F)(F)F)c2c(=O)[nH]1)Nc1c(F)c(F)c(F)c(F)c1F	FAS-TE inh 50 | FAS-TE inh conf inactive
O=C1N[C@@H](Cc2ccccc2)C(=O)N2[C@H]1C[C@]1([C@]34C[C@H]5C(=O)N[C@@H](Cc6ccccc6)C(=O)N5[C@H]3N(S(=O)(=O)c3ccccc3)c3ccccc34)c3ccccc3N(S(=O)(=O)c3ccccc3)[C@H]21	FAS-TE inh 77 | FAS-TE inh conf inactive
Cc1cccc(CN(C)C[C@H]2OCc3cnnn3CCCC(=O)N([C@@H](C)CO)C[C@@H]2C)c1	none
COc1ccc(C2(CNC(=O)c3cccc([N+](=O)[O-])c3)CCCCC2)cc1OC	FAS-TE inh 51.1 | FAS-TE inh conf 69.8
CC(OC(=O)CCc1c[nH]c2ccccc12)C(=O)c1ccccc1 (centres undefined)	none
CCN(C(=O)c1ccc2c(=O)n3c(nc2c1)CCCCC3)c1ccc(F)cc1	none
COc1cc(-c2ccc3oc(-c4ccsc4)cc(=O)c3c2)cc(OC)c1OC	none
COc1ccccc1/C=C/C(=O)NCC(=O)N/N=C(/C)c1ccco1	none
CC(=O)C1=CCC(c2ccc(C)o2)N(S(=O)(=O)c2ccc(C)cc2)C1 (centres undefined)	none (no result: DAGLB inhibitor)
CC1(Cc2cccc(F)c2)C(=O)Nc2ccc(-c3cccnc3)cc21 (centres undefined)	none (no result: DAGLB inhibitor)
O=C(NC(=S)Nc1ccc2c(c1)OCCO2)c1cccc2ccccc12	FAS-TE inh 56 | FAS-TE inh conf inactive
Cc1ccc([N+](=O)[O-])cc1NC(=O)C(Sc1ccccc1)c1ccccc1 (centres undefined)	FAS-TE inh 82 | FAS-TE inh conf 85
c1cncc(-c2csc(-c3cccnc3)n2)c1	none
C[C@H](CO)N1C[C@H](C)[C@H](CN(C)C(=O)Nc2cccc(Oc3ccccn3)c2)OCc2cnnn2CCCC1=O	none
O=C(c1ccc(Cl)cc1)[C@@H]1[C@@H]2C(=O)N(c3cccc4ccccc34)C(=O)[C@@H]2C2c3ccccc3C=NN21 (some centres undefined)	FAS-TE inh 85 | FAS-TE inh conf inactive
Cc1ccc(C2CC(c3cccs3)=NN2C(=O)CSc2nc(=O)n3ccc(C)cc3n2)cc1 (centres undefined)	none
O=C1C(Cc2c[nH]c3ccccc23)NC(=S)N1C1CCCCC1 (centres undefined)	none
Cc1cccc([C@@H]2[C@@H]3C(=O)N(Cc4ccccc4)C(=O)[C@@H]3[C@]3(CC(C)C)C(=O)N(c4cccc(Cl)c4)C(=O)N23)c1	FAS-TE inh 71.7 | FAS-TE inh conf inactive
OC[C@@H]1CN(Cc2ccco2)C[C@H](n2cnc3c(NCc4ccncc4)ncnc32)O1	none (no result: DAGLB inhibitor)
CC(=O)C(=Cc1ccc(C(=O)O)cc1)C(C)=O	none
O=C1CS(=O)(=O)N(Cc2cccc(F)c2)c2ccc(Br)cc21	none
CC(=O)Nc1ccc(NC(=S)NC(=O)c2cc3ccccc3o2)cc1	none
O=C(CNc1cc(S(=O)(=O)N2CCCC2)ccc1OCC(F)(F)F)Nc1ccc(SC(F)F)cc1	FAS-TE inh 65.1 | FAS-TE inh conf 56.5
O=c1c2ccccc2c(C=Nc2ccc(S(=O)(=O)N3CCCCC3)cc2)c(O)n1-c1ccc(Cl)cn1	FAS-TE inh 61 | FAS-TE inh conf inactive
O=C(CN1CCN(S(=O)(=O)c2ccc(Br)cc2)CC1)N/N=C/c1ccccc1C(=O)O	none
COc1cc(OC)c(N(C)C(=O)c2cc3c(s2)-c2ccccc2S(=O)(=O)C3)cc1Cl	FAS-TE inh 54.5 | FAS-TE inh conf inactive
Cn1cc(C(=O)NCC2COc3ccccc3O2)c(=O)c2cc(S(=O)(=O)N3CCCCC3)ccc21 (centres undefined)	FAS-TE inh 53 | FAS-TE inh conf inactive
O=C(CCN1C(=O)/C(=C/c2ccccc2Cl)SC1=S)Nc1ccccn1	FAS-TE inh 64.7 | FAS-TE inh conf 58.5
CCOC(=O)Cc1csc(NC(=O)Nc2cccc(OC)c2)n1	none
COc1ccc2cc(C3CC(c4ccco4)=NN3S(=O)(=O)c3ccccc3)c(Cl)nc2c1 (centres undefined)	FAS-TE inh 70.6 | FAS-TE inh conf inactive
COc1ccc(S(=O)(=O)Nc2ccc3c(c2)C(=O)N([C@H](C)CO)C[C@H](C)[C@@H](CN(C)C(=O)Nc2ccc(C(F)(F)F)cc2)OCCCC[C@H](C)O3)cc1	FAS-TE inh 63 | FAS-TE inh conf inactive
O=C(NCCc1ccc([N+](=O)[O-])cc1)c1ccccc1	none
COc1ccc(C(=O)N/C(=C\c2cn(S(=O)(=O)N(C)C)c3ccccc23)C(=O)N2CCCC2)cc1	FAS-TE inh 80 | FAS-TE inh conf 90
COc1ccc(-c2cc(=O)oc3c(C)c(OCc4nn[nH]n4)ccc23)cc1	FAS-TE inh 62 | FAS-TE inh conf 69
CCCCN(C(C)=O)c1c(CC)nc2ccc(C(=O)Nc3cccc(OCC(=O)N(C)C)c3)cn12	none (no result: DAGLB inhibitor)
COc1ccc(N(C)C(=O)c2cc3c(s2)-c2ccccc2S(=O)(=O)C3)cc1	none
